Data as given in ChEMBL document CHEMBL3351733, “Inhibition of the lymphoid tyrosine phosphatase: the effect of zinc(II) ions and chelating ligand fragments on enzymatic activity” (Bioorg Med Chem Lett, 2014).
Calls of active or inactive are those of the source. The rule behind the calls is not given here.

Columns and labels:
[1] = target: T1, Tyrosine-protein phosphatase non-receptor type 22 (Homo sapiens) (UniProt Q9Y2R2); assay: Protection against 40 uM zinc-acetate-induced inhibition of LYP (unknown origin) at 80 uM incubated for 30 mins at 25 degC before addition of DiFMUP substrate
T1 sequence (whole entry): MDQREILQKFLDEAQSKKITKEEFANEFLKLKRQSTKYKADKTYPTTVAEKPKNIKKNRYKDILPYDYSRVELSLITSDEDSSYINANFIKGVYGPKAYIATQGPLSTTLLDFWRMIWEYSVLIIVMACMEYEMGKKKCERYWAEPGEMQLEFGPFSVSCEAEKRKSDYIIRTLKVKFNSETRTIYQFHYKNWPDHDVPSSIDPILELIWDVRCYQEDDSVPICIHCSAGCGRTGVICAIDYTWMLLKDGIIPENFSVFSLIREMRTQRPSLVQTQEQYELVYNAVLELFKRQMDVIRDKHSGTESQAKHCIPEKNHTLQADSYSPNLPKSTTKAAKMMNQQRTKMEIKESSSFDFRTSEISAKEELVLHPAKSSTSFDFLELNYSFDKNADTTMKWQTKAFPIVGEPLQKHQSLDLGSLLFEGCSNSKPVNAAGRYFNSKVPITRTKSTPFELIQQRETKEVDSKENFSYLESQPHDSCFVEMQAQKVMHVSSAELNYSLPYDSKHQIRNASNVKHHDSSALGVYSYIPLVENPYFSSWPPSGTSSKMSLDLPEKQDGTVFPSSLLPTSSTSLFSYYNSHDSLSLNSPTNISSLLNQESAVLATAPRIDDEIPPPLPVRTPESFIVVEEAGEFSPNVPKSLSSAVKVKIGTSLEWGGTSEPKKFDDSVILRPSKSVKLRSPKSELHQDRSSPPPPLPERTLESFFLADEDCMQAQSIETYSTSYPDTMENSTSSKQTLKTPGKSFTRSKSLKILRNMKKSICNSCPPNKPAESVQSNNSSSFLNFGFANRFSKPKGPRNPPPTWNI

[2] = target: T1, Tyrosine-protein phosphatase non-receptor type 22 (Homo sapiens); assay: Inhibition of LYP (unknown origin) at 20 to 100 uM incubated for 30 mins at 25 degC before addition of DiFMUP substrate
[3] = target: T2, Tyrosine-protein phosphatase non-receptor type 22 (Homo sapiens, UniProt Q9Y2R2); assay: Inhibition of LYP (unknown origin) using DiFMUP substrate incubated for 2 hrs
T2 sequence (Q9Y2R2 whole entry): T1 sequence (whole entry)
Method in brief: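 LYP preincubated with inhibitor for 0, 30, 60 and 120 min before activity was read, without added zinc. IC50 came from the dose-response after the 2 h incubation.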

[4] = target: T3, Tyrosine-protein phosphatase non-receptor type 1 (Homo sapiens) (UniProt P18031); assay: Inhibition of PTP1B (unknown origin)
T3 sequence (whole entry): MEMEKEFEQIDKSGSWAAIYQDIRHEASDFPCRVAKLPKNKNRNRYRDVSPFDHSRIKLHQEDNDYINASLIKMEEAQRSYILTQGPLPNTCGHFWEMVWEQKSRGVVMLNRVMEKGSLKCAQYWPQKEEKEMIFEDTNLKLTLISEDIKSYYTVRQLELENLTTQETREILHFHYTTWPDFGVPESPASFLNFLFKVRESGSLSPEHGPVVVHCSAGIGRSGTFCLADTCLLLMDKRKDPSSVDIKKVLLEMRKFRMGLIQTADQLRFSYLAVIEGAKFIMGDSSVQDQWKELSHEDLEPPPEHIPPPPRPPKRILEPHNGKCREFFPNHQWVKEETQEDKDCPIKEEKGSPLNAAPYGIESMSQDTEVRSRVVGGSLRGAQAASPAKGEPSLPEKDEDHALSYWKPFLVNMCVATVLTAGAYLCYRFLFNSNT

[5] = target: T1, Tyrosine-protein phosphatase non-receptor type 22 (Homo sapiens); assay: Inhibition of LYP (unknown origin) incubated for 30 mins at 25 degC before addition of DiFMUP substrate in presence of 5 uM zinc acetate; settings: TDE = time-dependent effect
Method in brief: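 Fragment screen and follow-up dose-response run with 5 μM zinc acetate added to the LYP assay, alongside a parallel series without zinc.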

[6] = target: T4, Receptor-type tyrosine-protein phosphatase C (Homo sapiens) (UniProt P08575); assay: Inhibition of CD45 (unknown origin)
T4 sequence (whole entry): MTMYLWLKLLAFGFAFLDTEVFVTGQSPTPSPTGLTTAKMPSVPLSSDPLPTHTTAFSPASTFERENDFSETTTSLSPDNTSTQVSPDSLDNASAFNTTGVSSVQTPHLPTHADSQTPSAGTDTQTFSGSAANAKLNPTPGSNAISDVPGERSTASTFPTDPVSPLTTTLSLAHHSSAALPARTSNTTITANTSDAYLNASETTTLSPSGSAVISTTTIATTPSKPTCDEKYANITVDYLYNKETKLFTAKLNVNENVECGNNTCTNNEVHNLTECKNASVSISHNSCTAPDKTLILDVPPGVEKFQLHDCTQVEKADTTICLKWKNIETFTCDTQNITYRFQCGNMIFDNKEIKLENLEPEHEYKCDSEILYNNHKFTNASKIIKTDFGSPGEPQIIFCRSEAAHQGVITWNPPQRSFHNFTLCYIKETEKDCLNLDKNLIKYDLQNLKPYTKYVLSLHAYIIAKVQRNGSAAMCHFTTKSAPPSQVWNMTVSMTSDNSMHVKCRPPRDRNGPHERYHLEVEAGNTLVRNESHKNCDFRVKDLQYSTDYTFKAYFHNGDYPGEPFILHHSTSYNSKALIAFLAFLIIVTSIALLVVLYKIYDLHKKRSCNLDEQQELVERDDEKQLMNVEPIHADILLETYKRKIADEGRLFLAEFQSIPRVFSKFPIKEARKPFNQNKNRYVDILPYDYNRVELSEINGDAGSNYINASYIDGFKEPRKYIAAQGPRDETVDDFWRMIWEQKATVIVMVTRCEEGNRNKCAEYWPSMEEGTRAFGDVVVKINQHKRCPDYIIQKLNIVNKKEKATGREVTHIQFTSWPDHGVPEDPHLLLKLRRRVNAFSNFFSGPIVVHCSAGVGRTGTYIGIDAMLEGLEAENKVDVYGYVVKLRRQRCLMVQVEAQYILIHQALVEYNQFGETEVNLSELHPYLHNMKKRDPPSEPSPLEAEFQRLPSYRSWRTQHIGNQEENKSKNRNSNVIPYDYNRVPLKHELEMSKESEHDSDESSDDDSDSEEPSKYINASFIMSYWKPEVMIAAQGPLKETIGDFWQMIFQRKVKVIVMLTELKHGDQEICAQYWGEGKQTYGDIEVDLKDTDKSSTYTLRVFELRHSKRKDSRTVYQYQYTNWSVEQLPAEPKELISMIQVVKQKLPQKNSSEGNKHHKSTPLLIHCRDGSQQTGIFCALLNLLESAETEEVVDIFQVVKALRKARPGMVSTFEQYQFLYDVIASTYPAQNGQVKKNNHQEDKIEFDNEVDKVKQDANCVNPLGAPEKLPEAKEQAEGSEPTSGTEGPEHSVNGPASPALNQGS

[7] = Inhibition of YopH (unknown origin)

| Compound | Activity [1] | inhibition [2] | IC50 [3] | also measured |
| --- | --- | --- | --- | --- |
| c1ccc(CNCc2ccccn2)nc1 | Active | inactive | – | – |
| O=C1C=Cc2ccccc2C1=O [1,2-NAPHTHOQUINONE] | – | – | 1100 nM | – |
| Oc1ccc(Cl)c2cccnc12 | Active | inactive | – | – |
| Oc1ccc2ccccc2c1O | – | – | 2520 nM | inhibition [4]: Active; inhibition [5]: tde; inhibition [6]: Active; inhibition [7]: Active |
| O=C(O)c1cccc(C(=O)O)n1 | Active | inactive | – | – |
| O=C1C=C(O)C(=O)c2ccccc21 [LAWSONE] | – | – | 5600 nM | – |
